ChEMBL document CHEMBL1156296, “Development of novel, highly potent inhibitors of V-RAF murine sarcoma viral oncogene homologue B1 (BRAF): increasing cellular potency through optimization of a distal heteroaromatic group” (J Med Chem, 2010)
pIC50: −log10 of the molar value.

How the values were obtained:
[1] = molecular target: T1, Serine/threonine-protein kinase B-raf (Homo sapiens, UniProt P15056, V600E); test: Inhibition of human BRAF V600E mutant expressed in baculovirus system
Method in brief: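 Isolated purified V600E BRAF kinase with a 45 min incubation. Enzyme inhibition measured and IC50 derived. Run in triplicate, with one compound measured once.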

[2] = molecular target: T1, Serine/threonine-protein kinase B-raf; test: Inhibition of BRAF V600E mutant ERK phosphorylation in human WM266.4 cells; assay type: cell-based
Method in brief: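 WM266.4 melanoma cells, which carry mutant V600E BRAF, exposed to inhibitor for 6 h. ERK phosphorylation (pERK) measured and IC50 derived. Run in triplicate, with a few compounds measured once.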

[3] = Growth inhibition of human WM266.4 cells expressing BRAF V600E mutant after 96 hrs by SRB assay
[4] = Half life in BALB/cAnNCrl mouse at 20 mg/kg, po; assay type: ADME, organism-based; parameters: dose 20 mg/kg, route oral; conditions: in vivo
Method in brief: (§1)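 Female BALB/cAnNCrl mice, at least 6 weeks old, dosed once by oral gavage at 10 mL/kg in DMSO/water 1:19 v/v. Blood was taken at six or eight time points from 15 min to 18 or 24 h, three mice per time point, by terminal cardiac puncture under halothane or isoflurane into heparinized syringes. Plasma was snap frozen and stored at -70 °C.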

[5] = Oral bioavailability in BALB/cAnNCrl mouse at 20 mg/kg; assay type: ADME, organism-based; conditions: in vivo
Method in brief: (§2)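 Female BALB/cAnNCrl mice, at least 6 weeks old. The oral arm was gavage at 10 mL/kg in DMSO/water 1:19. The iv arm was 2 mg/kg (~4 μmol/kg) at 10 mL/kg in DMSO/Tween-20/water 10:1:89, sampled at seven or eight points from 5 min to 18 or 24 h. Three mice per time point, terminal cardiac blood, plasma.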

Liver microsomes = test: Metabolic stability in human liver microsomes; assay type: ADME, Microsome
Method in brief: (§3)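 Phase I microsomal incubation of compound at 10 μM for 30 min, stopped with 3 volumes of methanol containing 500 nM roscovitine as internal standard. Parent and metabolites were measured by LC-MS, positive-ion electrospray, on a polar reversed-phase column.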

[6] = Selectivity ratio of GI50 for human WM266.4 cells expressing BRAF V600E mutant to GI50 for human WM1361 cells
[7] = Metabolic stability in mouse liver microsomes; assay type: ADME, Microsome; method in brief: as §3
[8] = Cmax in BALB/cAnNCrl mouse at 20 mg/kg, po; assay type: ADME, organism-based; parameters: dose 20 mg/kg, route oral; conditions: in vivo; method in brief: as §1
[9] = Growth inhibition of wild type human WM1361 cells after 5 days by SRB assay; conditions: WM1361, 120 h
[10] = Tmax in BALB/cAnNCrl mouse at 20 mg/kg, po; assay type: ADME, organism-based; parameters: dose 20 mg/kg, route oral; conditions: in vivo; method in brief: as §1
[11] = Growth inhibition of human WM266.4 cells expressing BRAF V600E mutant after 5 days by SRB assay; assay type: functional; conditions: WM 266-4, 120 h
[12] = Tmax in BALB/cAnNCrl mouse at 10 mg/kg, po; assay type: ADME, organism-based; parameters: dose 10 mg/kg, route oral; conditions: in vivo; method in brief: as §1
[13] = Cmax in BALB/cAnNCrl mouse at 10 mg/kg, po; assay type: ADME, organism-based; parameters: dose 10 mg/kg, route oral; conditions: in vivo; method in brief: as §1
[14] = Oral bioavailability in BALB/cAnNCrl mouse at 10 mg/kg; assay type: ADME, organism-based; conditions: in vivo; method in brief: as §2
[15] = Half life in BALB/cAnNCrl mouse at 10 mg/kg, po; assay type: ADME, organism-based; parameters: dose 10 mg/kg, route oral; conditions: in vivo; method in brief: as §1
[16] = Ratio of plasma concentration in Crl:CD1-Foxn1nu mouse to GI50 for human WM266.4 cells xenografted in Crl:CD1-Foxn1nu mouse; assay type: ADME; conditions: in vivo

T1 sequence (P15056 2-766 V600E limits assumed): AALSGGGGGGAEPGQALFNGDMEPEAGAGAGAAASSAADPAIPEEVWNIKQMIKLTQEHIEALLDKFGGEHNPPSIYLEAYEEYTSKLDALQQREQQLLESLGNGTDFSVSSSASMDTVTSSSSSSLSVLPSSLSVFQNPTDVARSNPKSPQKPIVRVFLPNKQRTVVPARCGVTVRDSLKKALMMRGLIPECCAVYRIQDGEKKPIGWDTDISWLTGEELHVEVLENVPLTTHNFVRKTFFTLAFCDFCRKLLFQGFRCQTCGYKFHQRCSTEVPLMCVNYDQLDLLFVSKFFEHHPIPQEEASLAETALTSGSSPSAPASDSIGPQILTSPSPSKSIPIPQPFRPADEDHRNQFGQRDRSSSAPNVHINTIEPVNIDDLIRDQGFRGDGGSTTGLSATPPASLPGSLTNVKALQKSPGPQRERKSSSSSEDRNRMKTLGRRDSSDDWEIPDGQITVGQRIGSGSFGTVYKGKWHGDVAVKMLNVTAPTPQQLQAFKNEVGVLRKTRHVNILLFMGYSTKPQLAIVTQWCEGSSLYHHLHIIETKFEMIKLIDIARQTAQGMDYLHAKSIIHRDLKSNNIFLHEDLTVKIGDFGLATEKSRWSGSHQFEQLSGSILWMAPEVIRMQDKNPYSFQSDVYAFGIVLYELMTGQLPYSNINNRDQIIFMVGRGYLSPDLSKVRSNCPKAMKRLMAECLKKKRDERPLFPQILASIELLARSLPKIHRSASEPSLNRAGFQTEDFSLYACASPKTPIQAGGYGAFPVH

SMILES | pIC50 [1] | pIC50 [2] | GI50 [3] [nM] | half-life [4] [h] | bioavailability [5] [%] | Stability (Liver microsomes) [%] | fold change (FC) [6] | Stability [7] [%] | Cmax [8] [µM] | GI50 [9] [nM] | Tmax [10] [h] | GI50 [11] [nM] | Tmax [12] [h] | Cmax [13] [µM] | bioavailability [14] [%] | half-life [15] [h] | Ratio [16]
Cc1ccc(-n2nc(C(C)(C)C)cc2NC(=O)Nc2ccc(Oc3ccnc4c3[nH]c(=O)n4C)cc2)cc1 | 5.52 | 7.44 | 52 | – | – | – | – | – | – | – | – | – | – | – | – | – | –
Cn1c(=O)[nH]c2nccc(Oc3ccc(NC(=O)Nc4cc(C(C)(C)C)nn4-c4ccccc4)c4ccccc34)c21 | 6.60 | 7.72 | – | 1.91 | 33 | < 30 | 49 | < 30 | 35.5 | 1200 | 1.5 | 24 | – | – | – | – | –
Cc1ccc(-n2nc(C(C)(C)C)cc2NC(=O)Nc2ccc(Oc3ccnc4[nH]c(=O)n(C)c34)c3ccccc23)cc1 | 5.64 | 7.59 | – | – | – | < 30 | – | < 30 | – | – | – | 16 | 1 | 43.3 | 43 | 8.4 | –
Cc1ccc(-n2nc(C(C)(C)C)cc2NC(=O)Nc2ccc(Oc3ccnc4[nH]c(=O)[nH]c34)cc2)cc1 | 6.85 | 6.38 | – | 4 | 6.5 | – | – | – | 3.67 | – | 0.5 | 300 | – | – | – | – | 12
